From ChEMBL document CHEMBL4325822, “Discovery of a tetrazolyl β-carboline with in vitro and in vivo osteoprotective activity under estrogen-deficient conditions” (Medchemcomm, 2018)
pEC50: −log10 of the molar value. Calls of active or inactive are those of the source. The rule behind the calls is not given here.

What was measured:
[1] = Induction of osteoblast differentiation in Sprague-Dawley rat calvarial osteoblasts assessed as alkaline phosphatase activity after 48 hrs using PNPP as substrate by spectrophotometric method; assay type: functional, cell-based; settings: Rattus norvegicus, Sprague-Dawley, Calvarial osteoblast, 48 h; read-out: EC50
In short: (§1)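 Calvarial osteoblasts at 2 × 10³ cells/well. Treated 48 h with varied concentrations in differentiation medium (5% charcoal-treated FBS, 10 mM β-glycerophosphate, 50 µg·mL⁻¹ ascorbic acid). Total ALP read with PNPP substrate at 405 nm. Cell-free wells check for compound interference with substrate or absorbance.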

[2] = Induction of osteoblast differentiation in Sprague-Dawley rat calvarial osteoblasts assessed as alkaline phosphatase activity at 1 nM after 48 hrs using PNPP as substrate by spectrophotometric method relative to control; assay type: functional; in short: as §1
[3] = Induction of osteoblast differentiation in Sprague-Dawley rat calvarial osteoblasts assessed as alkaline phosphatase activity at 10 pM after 48 hrs using PNPP as substrate by spectrophotometric method relative to control; assay type: functional; in short: as §1
[4] = Induction of osteoblast differentiation in Sprague-Dawley rat calvarial osteoblasts assessed as alkaline phosphatase activity at 100 nM after 48 hrs using PNPP as substrate by spectrophotometric method relative to control; assay type: functional; in short: as §1
[5] = Increase in OCN mRNA expression in Sprague-Dawley rat calvarial osteoblasts at 10 nM by RT-PCR method relative to control; assay type: functional, Calvarial osteoblast
In short: (§2)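 Primary calvarial osteoblasts were lysed in TRIzol after treatment, and total RNA was extracted. Transcripts were quantified by real-time PCR using the comparative CT (ΔΔCT) method.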

Calvarial osteoblast [6] = assay: Osteogenic activity in Sprague-Dawley rat calvarial osteoblasts assessed as mineralized nodule formation at 10 nM after 21 days by alizarin red-S staining based light microscopic method; assay type: functional, cell-based
In short: (§3)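 Osteoblasts at 10,000–15,000 cells/cm² in duplicate plates, 21 days in differentiation medium, medium changed every 48 h. Cells fixed in 4% PFA, stained with alizarin red-S (40 mM, pH 4.5, 30 min) and photographed. Stain extracted with 10% acetic acid, pH brought to 4.5 with ammonium hydroxide, read at 405 nm, normalized to cell number.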

[7] = Induction of osteoblast differentiation in Sprague-Dawley rat calvarial osteoblasts assessed as alkaline phosphatase activity at 10 nM after 48 hrs using PNPP as substrate by spectrophotometric method relative to control; assay type: functional; in short: as §1
Calvarial osteoblast [8] = assay: Cytotoxicity against Sprague-Dawley rat calvarial osteoblasts assessed as reduction in cell viability at 0.000001 to 1 uM after 48 hrs by MTT assay; assay type: cell-based
In short: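 Osteoblasts came from pooled calvaria of 1-2-day-old Sprague-Dawley pups, isolated by sequential dispase/collagenase digestion. Cells were exposed to compound at 1 pM to 1 µM for 48 h, and viability was measured by MTT.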

[9] = Increase in BMP2 mRNA expression in Sprague-Dawley rat calvarial osteoblasts at 10 nM by RT-PCR method relative to control; assay type: functional, Calvarial osteoblast; in short: as §2
Calvarial osteoblast [10] = assay: Osteogenic activity in Sprague-Dawley rat calvarial osteoblasts assessed as mineralized nodule formation at 10 nM after 21 days by alizarin red-S staining based colorimetric method; assay type: functional; in short: as §3
Calvarial osteoblast [11] = assay: Increase in OCN protein expression in Sprague-Dawley rat calvarial osteoblasts at 10 nM after 48 hrs by Western blot analysis; assay type: functional, cell-based
In short: (§4)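 Rat calvarial osteoblasts at 60-70% confluence were treated 48 h. Whole-cell lysates were blotted, blocked in 5% milk, and probed with primary antibody overnight at 4 °C, then with HRP secondary and ECL detection. Densitometry was normalized to β-actin; fold change versus untreated cells, three independent experiments, mean ± SEM.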

Calvarial osteoblast [12] = assay: Increase in BMP2 protein expression in Sprague-Dawley rat calvarial osteoblasts at 10 nM after 48 hrs by Western blot analysis; assay type: functional, cell-based; in short: as §4
[13] = Increase in Runx2 mRNA expression in Sprague-Dawley rat calvarial osteoblasts at 10 nM by RT-PCR method relative to control; assay type: functional, Calvarial osteoblast
Calvarial osteoblast [14] = assay: Increase in Runx2 protein expression in Sprague-Dawley rat calvarial osteoblasts at 10 nM after 48 hrs by Western blot analysis; assay type: functional, cell-based
In short: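 Rat calvarial osteoblasts (pooled 1–2-day pups, collagenase/dispase digests) at 60–70% confluence treated 48 h. Whole-cell lysates immunoblotted with primary antibody overnight at 4 °C, then HRP secondary, with ECL detection. Densitometry gives fold change normalized to β-actin versus untreated cells. Mean ± SEM of three independent experiments.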

With `COC(=O)c1cc2c([nH]c3ccccc32)c(C=O)n1` the pEC50 [1] was 6.26 and the Emax at 0.001 µM [2] was 24%.

With `COC(=O)c1cc2c([nH]c3ccccc32)c(C(c2nnnn2C2CCCCC2)N2CCN(C)CC2)n1` (configuration not stated) the Emax at 10 pM [3] was 30% and the pEC50 [1] was 6.28.

With `CCOC(=O)c1cc2c([nH]c3ccccc32)c(C(c2nnnn2C(C)(C)C)N2CCN(CC)CC2)n1` (configuration not stated) the Emax at 0.1 µM [4] was 14% and the pEC50 [1] was 6.03.

With `CCOC(=O)c1cc2c([nH]c3ccccc32)c(C(NCc2ccc(OC)cc2)c2nnnn2C(C)(C)C)n1` (configuration not stated) the “fold change (FC)” value [5] was 1.8 - 4.6, the Activity (Calvarial osteoblast [6]) was “Active” and the Emax at 0.01 µM [7] was 75%. For the same compound, the Activity (Calvarial osteoblast [8]) was “Non-Toxic”, the “fold change (FC)” value [9] was 1.8 - 4.6 and the Activity (Calvarial osteoblast [10]) was 52%. For the same compound, the Activity (Calvarial osteoblast [11]) was “Active”, the Activity (Calvarial osteoblast [12]) was “Active” and the pEC50 [1] was 5.92. For the same compound, the “fold change (FC)” value [13] was 1.8 - 4.6 and the Activity (Calvarial osteoblast [14]) was “Active”.
